Compound activity deposited in PubChem by The Scripps Research Institute Molecular Screening Center.
The list is not random: actives were taken first. Their share in the collection is about 1.8%.
CHRM4 agonist: agonists of human muscarinic M4 receptor (CHRM4) | CHO-K1 hM4/Gqi5, Fluo-8 calcium fluorescence; vehicle 0%, full acetylcholine response 100% | AID 624127 | P08173 | 360,000 tested, 0.14% active | activation, % at 3 µM;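 active means activation above the run mean over all test wells plus 3 SD, cut at about 32% in these data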;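 further: peak over basal fluorescence ratio per well then scaled between controls; 0% = DMSO wells and 100% = acetylcholine at EC100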
Target sequence (P08173 whole entry, looked up): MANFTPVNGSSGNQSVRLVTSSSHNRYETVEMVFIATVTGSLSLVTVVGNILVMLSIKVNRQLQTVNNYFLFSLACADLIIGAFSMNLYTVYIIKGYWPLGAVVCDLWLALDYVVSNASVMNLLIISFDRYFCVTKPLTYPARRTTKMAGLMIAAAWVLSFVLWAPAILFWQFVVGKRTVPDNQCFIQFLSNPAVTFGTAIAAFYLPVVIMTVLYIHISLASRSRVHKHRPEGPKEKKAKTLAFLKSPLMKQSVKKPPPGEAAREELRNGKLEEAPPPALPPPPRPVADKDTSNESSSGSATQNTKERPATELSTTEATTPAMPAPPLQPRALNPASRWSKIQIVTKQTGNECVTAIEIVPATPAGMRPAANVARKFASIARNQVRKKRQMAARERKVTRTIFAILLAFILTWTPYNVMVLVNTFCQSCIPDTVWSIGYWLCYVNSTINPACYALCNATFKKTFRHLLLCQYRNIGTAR
M5 antag: antagonists of human muscarinic M5 receptor (CHRM5); CHO-hM5 cells, Fluo-8 calcium fluorescence, ACh EC80; inhibition, % at 3 µM; 360,000 tested, 0.59% active;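 active means inhibition above a per-plate cutoff, the mean of that plate's test compounds plus 3 SD, cut at about 27% in these data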;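 further: 0% = acetylcholine EC80 with DMSO and 100% = DMSO without agonist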
M4 PAM: potentiates acetylcholine response at human M4 receptor; P08173; AID 624126; CHO-K1 hM4/Gqi5, Fluo-8 calcium fluorescence, ACh EC20; 0% = ACh EC20, 100% = maximal ACh; 360,000 tested, 0.4% active; activation, % at 3 µM;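 active means activation above its plate's cutoff, the mean activation of sample wells plus 3 SD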
CHRM5 agonist: agonists of human muscarinic M5 receptor (CHRM5); P08912; CHO-K1 hM5 cells, Fluo-8 calcium fluorescence; 0% DMSO wells, 100% maximal acetylcholine response; activation, % at 3 µM; 360,000 tested, 0.19% active; AID 624037;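 active means activation above the run's mean over test compounds plus 3 SD, cut at about 23% in these data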;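 further: signal is peak over basal fluorescence ratio across the kinetic read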
M4 antag: CHRM4 antagonism in calcium assay | P08173 | CHO-hM4 cells, ACh EC80, Fluo-8 calcium fluorescence | inhibition, % at 3 µM | 360,000 tested, 0.73% active;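 active means inhibition above its plate's cutoff, the mean inhibition of sample wells plus 3 SD, cut at about 27% in these data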;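 further: 0% = acetylcholine EC80 with DMSO and 100% = DMSO without agonist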
M5 PAM: positive allosteric modulators of human muscarinic M5 receptor; 360,000 tested, 0.3% active; CHO-K1 hM5, Fluo-8 calcium, ACh EC20 PAM; 0% = ACh EC20, 100% = ACh EC100; P08912; activation, % at 3 µM;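 active means activation above the run cutoff, the mean activation of all test compounds plus 3 SD, cut at about 18% in these data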
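Replicates: One well per compound, no replicates | System: Human M5 receptor in CHO-K1 cells | Benchmarks: Low control EC20 acetylcholine (0%), high control EC100 acetylcholine (100%) | Probe or stimulus: Acetylcholine, EC20 level | Times: Fluo-8 loading 80 min at 37 °C plus 30 min room temperature | Signal: Intracellular calcium via Fluo-8 fluorescence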
Active calls of the source: *.

SMILES | CHRM4 agonist | M5 antag | M4 PAM | CHRM5 agonist | M4 antag | M5 PAM
COc1cc(Cl)ccc1OCc1cc(C(=O)N2CCN(C3CCCCC3)CC2)no1 | 4 | 4 | -9 | -2 | 1 | -8
CC(NC(=O)C1CCCN1S(=O)(=O)c1ccccc1)c1ccccc1 (centres undefined) | 1 | -3 | -3 | -2 | -11 | -1
CC(NC=C1C(=O)OC(C)(C)OC1=O)C(=O)O (centres undefined) | 1 | -2 | 5 | -1 | -1 | -4
Cc1nn2c(nc1=O)SCC(c1ccccc1)=N2 | 1 | -19 | 3 | -1 | -17 | 28*
CCOc1ccccc1NC(=O)NNC(=O)CCc1ccc(OC)cc1 | 1 | 4 | -2 | 0 | 3 | -1
OC(C#CCN1CCOCC1)(c1ccccc1)C1CC1 (centres undefined) | 0 | 0 | 2 | -4 | 5 | 2
COc1ccc(C(=O)NNC(=O)CSc2nnnn2C)cc1 | 0 | -4 | 13 | 2 | 1 | 19*
O=C(c1ccc(-c2nc3ccccc3s2)o1)N1CCN(c2ccccc2O)CC1 | 9 | 34* | -5 | -5 | -1 | -17
CC1CCN(S(=O)(=O)c2ccc(C(=O)Nc3ccccn3)cc2)CC1 | 6 | 11 | -4 | -3 | -6 | -8
CSCCC(=O)N1CCC(n2nccc2NC(=O)c2ccc3c(c2)OCO3)CC1 | 0 | 21 | -2 | -7 | -9 | -4
COc1ccc(F)cc1CSc1nnnn1-c1ccc(O)cc1 | 6 | -1 | -7 | -1 | 15 | -5
S=C(Nc1ccc(Cl)cc1)NC1CCCCC1 | 8 | 7 | -25 | 1 | 1 | -11
Fc1ccc(C[n+]2csc3ccccc32)cc1 | 6 | 43* | -7 | 46* | 28* | 3
Brc1ccc(OCc2ccccc2)c(CNCc2ccncc2)c1 | 28 | 15 | -14 | 3 | 29* | -23
CCN(CC)CCCNc1nc2cc(OC)c(OC)cc2c2nc(-c3ccccc3)nn12 | 2 | 0 | 17* | -1 | -4 | 3
COc1ccccc1N1C(=O)c2cccc3c(N(C)CCO)ccc(c23)C1=O | 9 | 8 | -3 | 24* | 2 | -3
COC(=O)C1=C(C)OC(N)=C(C#N)C1c1cc2cc(C)ccc2nc1Cl (centres undefined) | 22 | 23 | -9 | 26* | 8 | -19
CN(C)C(C)(C)C#CCC(c1ccccc1)c1ccccc1 | 3 | 46* | -17 | -8 | 38* | -20
CN(C)CC(c1ccccc1)c1ccccc1 | 0 | 14 | -2 | -19 | 3 | -6
Cc1cc(/C=C2/NC(=O)NC2=O)c(C)n1-c1ccccn1 | 1 | -12 | 6 | 0 | -9 | 1
CC(=O)c1ccc(N2CCN(C(=O)/C=C/c3ccc(S(=O)(=O)NCc4ccco4)cc3)CC2)cc1 | 21 | 23 | -28 | -6 | 38* | -34
Cc1ccc(S(=O)(=O)c2ccc([N+](=O)[O-])o2)cc1 | 0 | 19 | -5 | -8 | 36* | -1
CCCn1nnc2c(=O)oc3ccccc3c21 | 0 | 0 | 2 | -2 | -5 | 1
CC1CCN(S(=O)(=O)c2cccc(C(=O)Oc3ccc([N+](=O)[O-])cc3)c2)CC1 | 2 | 3 | 30* | 4 | -11 | 5
COc1ccc(C(=O)/C=C2\Sc3ccccc3N2C)cc1 | 1 | 1 | 5 | -4 | -2 | 6
SMILES | CHRM4 agonist | M5 antag | M4 PAM | CHRM5 agonist | M4 antag | M5 PAM
NC(=O)c1ccsc1NC(=O)COC(=O)/C=C/c1ccccc1[N+](=O)[O-] | 23 | 20 | -8 | 5 | 31* | -40
COc1ccc(C2=NOC3(CC(=O)N(c4ccc(F)cc4)C3=O)C2)cc1 (centres undefined) | 2 | -17 | 35* | 7 | -18 | 14
CS(=O)(=O)N(CC(=O)N1CCCC1)c1cccc(Cl)c1 | 0 | 3 | 4 | -7 | 2 | 28*
CCCC(=O)NC(=S)Nc1ccc(S(=O)(=O)Nc2ccc(OCC)cc2)cc1 | 17 | 6 | 7 | 25* | -3 | 3
COC(=O)c1sccc1NC(=O)Nc1cc(C)cc(C)c1 | -2 | 29* | -4 | -6 | 16 | -10
CC1(C)Cc2c(cnn2-c2ccccc2)C(NC(=O)CCN2CCCC2=O)C1 (centres undefined) | 1 | 7 | -2 | -2 | 10 | 2
CCNC(=S)NC1CC2CCCC(C1)N2CCc1ccccc1 (centres undefined) | 0 | 69* | -15 | -23 | 37* | -34
CCOC(=O)c1cc(N2CCCCC2)nc2ccccc12 | -1 | 28* | -6 | -3 | -1 | -8
O=c1c2c([nH]n1-c1ccccc1)C[C@@H](C1CCCCC1)O[C@H]2c1ccc(F)cc1 | 0 | 10 | -4 | 0 | 2 | -12
CCOC(=O)C1(C)CCN1C(=O)c1cncc(Br)c1 (centres undefined) | 1 | 1 | 3 | 0 | -8 | 1
O=[N+]([O-])c1ccc(Nc2ccc(Cl)cc2)nc1 | 8 | 31* | -13 | -4 | 5 | -15
CSc1ccc(CN2CCN(C3CCCC3)C(CCO)C2)cc1 (centres undefined) | 2 | 0 | -27 | -15 | 57* | -1
Cc1ccc(S(=O)(=O)NN=C2CCc3ccccc32)cc1 | 0 | 3 | 3 | -1 | -17 | 1
COc1ccc(C(=O)N/C(=C/c2cccs2)C(=O)N2CCN(C)CC2)cc1 | 3 | -9 | 6 | 1 | -12 | 2
Cc1nc(-c2cc(-c3nc(-c4ccc(C(C)(C)C)cc4)no3)no2)cs1 | 7 | 15 | -21 | 2 | 28* | -12
CCOC1=C2[C@@H](CN(S(=O)(=O)c3ccc(C)cc3)[C@H]2c2ccccc2F)[C@H]2C(=O)N(c3ccccc3)C(=O)[C@H]2C1 | 0 | -6 | 0 | 3 | -7 | 2
CC(=O)c1cccc(NC(=O)c2ccccc2OCc2ccc(F)cc2)c1 | 4 | 32* | -8 | -5 | -1 | -10
CC1=NOC(=O)/C1=C\c1ccc(-c2cccc(Cl)c2)o1 | 6 | 19 | 3 | -1 | 54* | -5
Cc1ccc(C(C)C)c(OCCn2ccnc2C)c1 | 5 | 57* | -17 | -7 | 52* | -17
